A selection: hits, their analogues and other compounds. The true share with any hit is near 0.94%.
PKA-R1A activ: activators of PKA-R1A holoenzyme, primary screen, biochemical, fluorescence polarization, Cy5-IP20, bovine R1A, mouse PKAc; cAMP-dependent protein kinase type I-alpha regulatory subunit (Bos taurus) + …; PKA-R1A dissociation; scaled: DMSO 0%, 113 µM cGMP 100%; activation, % at 11.4 µM; actives 0.083% (n = 340,000); AID 504707, 2011;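 active = percent activation above the mean of all tested compounds plus 3 SD, cut at about 19% in these data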;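 note: higher means more PKAc released from R1A so a rise in polarization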
aDG glyco act: activators of alpha-DG glycosylation, primary screen, uHTS, Pro5-aDG cells, AlphaScreen; alpha-DG glycosylation AlphaScreen (IIH6); 0% Pro5, 100% B10-LARGE cell signal; activation, % at 10 µM; actives 0.22% (n = 360,000); AID 624168, 2012;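 active = activation of at least 8% versus controls, or a plate z-score of at least 8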;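 note: Pro5 are CHO cells carrying HIG-tagged alpha-DG that lacks glycosylation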
UCH37 DUB inh: inhibitors of human UCH37 deubiquitinase, primary screen, biochemical, Ub-AMC cleavage, fluorescence. Ubiquitin carboxyl-terminal hydrolase isozyme L5 (Homo sapiens), Q9Y5K5. purified proteasome/UCH37. inhibition, % (no concentration beside the values). actives 0.33% (n = 330,000);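 active = mean inhibition over replicate wells above about 20%, limit read from the data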;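 note: 0% = compound-free wells with enzyme and 100% = wells lacking proteasome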
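System: Proteasome-associated human UCH37 deubiquitinase; Input: 0.15 nM proteasome in added enzyme buffer; Also added: Ub-AMC substrate from 1 µM stock; Incubation: 30 min compound-proteasome preincubation then 25 min substrate reaction, room temperature; Detection: fluorescence, ex 355 nm, em 460 nm; Read-out: % inhibition of Ub-AMC cleavage fluorescence; Benchmarks: no-proteasome and no-compound wells.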
PKA-R2B activ: activators of PKA-R2B holoenzyme, primary screen, biochemical, fluorescence polarization, Cy5-IP20, human. actives 0.079% (n = 340,000). PKA-R2B holoenzyme dissociation; R2B truncated from residue 108, S112A mutant; 0% DMSO only, 100% 113 µM cGMP. AID 504700, 2011. activation, % at 11.4 µM;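 active = activation above a cutoff set at the mean over all compounds plus 3 SD, cut at about 18% in these data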;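 note: higher means more holoenzyme dissociation and a rise in polarization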
Target sequence (P31323 whole entry, looked up, other chains not shown, the tested form may be a part): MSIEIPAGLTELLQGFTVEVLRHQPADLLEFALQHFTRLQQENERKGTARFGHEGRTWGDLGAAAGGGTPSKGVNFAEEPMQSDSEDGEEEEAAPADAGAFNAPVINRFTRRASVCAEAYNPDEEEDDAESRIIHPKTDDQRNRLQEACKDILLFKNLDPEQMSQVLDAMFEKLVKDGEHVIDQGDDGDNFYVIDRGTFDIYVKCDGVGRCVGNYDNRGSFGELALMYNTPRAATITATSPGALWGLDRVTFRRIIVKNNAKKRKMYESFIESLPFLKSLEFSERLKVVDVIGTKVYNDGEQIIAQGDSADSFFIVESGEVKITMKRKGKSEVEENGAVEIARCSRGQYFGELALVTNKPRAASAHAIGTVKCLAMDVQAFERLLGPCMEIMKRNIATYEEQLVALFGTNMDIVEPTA
CTSL1 counter: Fasciola hepatica cathepsin L1 inhibitors, primary screen, counter-screen for PFM18AAP inhibitor project, biochemical, QFRET, fluorogenic peptide substrate. recombinant F. hepatica cathepsin L1, Z-Leu-Arg-MCA fluorescence. inhibition, % at 5.96 µM. actives 0.49% (n = 300,000);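 active = inhibition above the mean of all tested compounds plus 3 SD, set per screening campaign, cut at about 17% in these data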;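 note: 0% = plate median of test compound wells and 100% = 1 µM Z-Phe-Ala-diazomethylketone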
UCH37 reconfirm: retest of human UCH37 deubiquitinase inhibitors, confirmation, biochemical, Ub-AMC cleavage rate, fluorescence; shares compounds with UCH37 DUB inh; actives 27% (n = 480); inhibition, % at 20 µM; Proteasome-bound UCH37;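 active = average inhibition over replicates above about 50%, so the earlier screening hit is confirmed, limit read from the data; inactive = the rest, counted as false positives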;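 note: based on cleavage rate fitted by regression over a 30 min kinetic read; 0% = proteasome plus Ub-AMC and 100% = Ub-AMC without proteasome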
* = called active by the depositor; / = no result shown.

SMILES	PKA-R1A activ	aDG glyco act	UCH37 DUB inh	PKA-R2B activ	CTSL1 counter	UCH37 reconfirm
CN(C)c1ccc(/C=C/c2ccc3ccccc3[n+]2C)cc1	1	4	25*	-1	1	30
CN(C)/C=C1/NC(=S)NC1=O	-4	0	27*	-2	14	11
COc1ccccc1NC(=O)Nc1nc(C(N)Cc2ccc(Cl)cc2)cs1 (centres undefined)	/	1	/	/	/	/
COc1cc(C=NN(C)S(=O)(=O)c2ccc(C)cc2)cc([N+](=O)[O-])c1O	/	/	10	/	/	/
CC(=O)NC1=C(Nc2ccc(N(C)C)cc2)C(=O)c2ccccc2C1=O	-9	0	/	6	9	/
CC1(C)OC(c2ccccc2)=C/C(=C/C=Nc2ccccc2)O1	-11	0	48*	-16	3	-18
O=C(O)CCCN1C(=O)/C(=C\c2ccc(-c3nc4ccccc4s3)o2)SC1=S	-12	0	39*	-17	3	44
COC(=O)c1cc(NC(=O)c2ccccc2)c(=O)oc1C	-16	1	5	8	2	/
COC(=O)c1cccc(-c2ccc(C(c3c(C)[nH][nH]c3=O)c3c(C)[nH][nH]c3=O)o2)c1	-5	0	40*	0	0	57*
CCCCCc1ccc(-c2cn(Cc3cccc(OC)c3)nn2)cc1	-4	0	4	13	-4	/
CCN(Cc1ccccc1)c1ccc(C=NNC(=O)c2cccc(S(=O)(=O)N3CCOCC3)c2)cc1	/	/	-88	/	/	/
O=C(O)c1ccc(NN=Cc2ccc(-c3cc(Cl)ccc3Cl)o2)cc1	/	/	-57	/	/	/
Cc1[nH][nH]c(=O)c1C(c1ccc(-c2ccc(Cl)c(C(=O)O)c2)o1)c1c(C)[nH][nH]c1=O	-3	0	30*	5	/	44
Cc1ccc(NC2=CC(=O)C(=O)c3ccccc32)c(C)c1	8	6.5*	36*	5	/	5
Cc1cc(C)c(Nc2cc(S(=O)(=O)O)c(N)c3c2C(=O)c2ccccc2C3=O)c(C)c1	1	-1	34*	-5	4	93*
N#C/C(=C\c1ccc(N2CCCCC2)o1)C(N)=O	-9	0	30*	8	8	26
Nc1ccc(O)c2c1C(=O)c1ccccc1C2=O	-10	0	/	-7	-1	/
CC1(c2ccccc2Cl)NC(=O)N(CC(=O)NCCC2=CCCCC2)C1=O (centres undefined)	-8	0	34*	-6	0	56*
Cc1ccc2cc(CN(C(=O)c3ccco3)c3ccccc3C)c(=O)[nH]c2c1	-8	0	0	-1	1	/
CC(=NNC(=O)c1c(Br)c(C)nn1C)c1ccc(NC(=O)c2ccoc2C)cc1	/	/	-55	/	/	/
O=C(NCc1ccccc1Cl)c1ccc(S(=O)(=O)N2CCCC2)cc1	-7	0	1	-8	/	/
C/C(=C\C(=O)C(F)(F)F)Nc1ccc(C(F)(F)F)cc1	5	0	46*	11	0	6
Cn1cnc([N+](=O)[O-])c1Nc1ccc(O)cc1	5	0	52*	-7	1	0
COc1ccc(CC(=O)NN=C(C)c2cccc(NC(=O)C3CC3)c2)cc1	/	/	2	/	/	/
O=C(c1cccs1)N1CCN(S(=O)(=O)N2CCOCC2)CC1	-8	0	36*	-4	-6	24
SMILES	PKA-R1A activ	aDG glyco act	UCH37 DUB inh	PKA-R2B activ	CTSL1 counter	UCH37 reconfirm
Cc1ncc(CO)c(C=NNC(=O)c2cccc(S(=O)(=O)N3CCCC3)c2)c1O	/	/	-78	/	/	/
CCn1c(C)nc2cc(C(=O)NN=Cc3ccccc3C)ccc21	/	/	2	/	/	/
O=c1cc(-c2ccc(O)cc2)oc2c(O)c(O)c(O)c(O)c12	-5	0	69*	-7	-1	22
Cc1ccc(S(=O)(=O)N2CCN(CC(=O)NN=Cc3ccc(O)c(O)c3)CC2)cc1	/	/	-4	/	/	/
Cc1c(C=NNC(=O)c2cc3ccccc3o2)c2ccccc2n1C	/	/	-30	/	/	/
C=CCc1c(C)nc(-c2ccccc2)nc1NN=C(C)c1ccccc1	/	/	5	/	/	/
Cc1cccc(C)c1NC(=O)COC(=O)c1ccc([N+](=O)[O-])o1	-7	0	29*	5	-1	11
Cc1ccc(SC2=C(Sc3ccc(C)cc3)C(=O)c3ccccc3C2=O)cc1	-11	0	52*	2	-6	29
O=C(O)c1ccc(S(=O)(=O)/N=C2\C=C(Nc3ccccc3F)C(=O)c3ccccc32)cc1	-9	0	93*	-4	80*	99*
O=C1NN(c2cccc(Br)c2)C(=O)/C1=C/c1ccc(-c2cc([N+](=O)[O-])ccc2O)o1	-1	0	31*	0	0	67*
O=S(=O)(Nc1cc(Sc2ncn[nH]2)c(O)c2ccccc12)c1ccccc1	/	0	38*	/	/	70*
CCOc1cc(C=NNC(=O)Cc2ccccc2)ccc1OCC(=O)Nc1ccc(C)c(C)c1	/	/	-6	/	/	/
NC1=CC(=O)C(=O)c2ccccc21	6	0	44*	-7	/	58*
CCOc1ccc(S(=O)(=O)Nc2ccc(C(=O)NN=C(C)c3ccc(-n4ccnc4)cc3)cc2)cc1	/	/	-1	/	/	/
COc1cccc(C(C)=NNC(=O)c2ccc(N(C)C)cc2)c1	/	/	4	/	/	/
CCCC(C)=NNc1nc2c(c(=O)n(C)c(=O)n2C)n1C	/	/	4	/	/	/
N=C1SCC(=O)N1N=Cc1ccccc1	/	/	2	/	/	/
CCCN(CCC)CCNc1c(NC2CCN(C(=O)OCC)CC2)c(=O)c1=O	2	0	3	-5	2	/
CCOc1cc(C=NNC(=O)c2ccc(C)nc2)cc([N+](=O)[O-])c1O	/	/	27*	/	/	24
O=C(NC(=S)Nc1ccccc1Cl)c1csnn1	-8	0	1	-7	0	/
CCOc1ccccc1NC(=O)CSc1c(C)n[nH]c1C	4	0	36*	0	-2	8
CCOc1ccc(C=NNc2ccc(S(=O)(=O)Nc3ccccc3C(=O)O)cc2[N+](=O)[O-])cc1OC	4	-1	44*	-5	/	75*

Source: PubChem BioAssay
